Source: ChEMBL document CHEMBL1132707, “1-(N-alkylamino)-11-(N-ethylamino)-4,8-diazaundecanes: simple synthetic polyamine analogues that differentially alter tubulin polymerization” (J Med Chem, 1999)

Tests used:
Assay type in all cases: protein assay
[1] = biological target: T1, Tubulin (Bos taurus) (UniProt Q6B856+Q862L2+Q862F3); test: The compound was evaluated for its effect on tubulin polymerization in the absence of MAPS as rate =change in OD340/min
In short: (§1)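 MAP-free purified tubulin, thawed immediately before use. Buffer A (0.1 M MES pH 6.7, 1.0 mM MgCl2, 0.5 mM EGTA), no GTP or organic solvent, with 1 mM analogue (or analogue plus 1 mM spermine), warmed to 37 °C. Started by 10-fold dilution of 10 mg/mL tubulin. OD340 followed from 30 s, equilibrium read at 10 min. At least three determinations, variation ≤10%.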

[2] = biological target: T1, Tubulin (Bos taurus); test: The compound (1 mM) + spermine (1 mM) mixture was evaluated for its effects on tubulin polymerization in the presence of MAPS as equilibrium reading (20 min reading)
In short: (§2)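 MAP-rich tubulin, thawed just before the reaction. Buffer A (0.1 M MES pH 6.7, 1.0 mM MgCl2, 0.5 mM EGTA) containing 1 mM analogue (or analogue plus 1 mM spermine), equilibrated at 37 °C. Started by 7.5-fold dilution of 7.5 mg/mL tubulin. OD340 followed from 30 s, equilibrium read at 20 min. At least three determinations, variation ≤10%.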

[3] = biological target: T1, Tubulin (Bos taurus); test: The compound (1 mM) + spermine (1 mM) mixture was evaluated for its effects on tubulin polymerization in the absence of MAPS as equilibrium reading (10 min reading); in short: as §1
[4] = biological target: T1, Tubulin (Bos taurus); test: The compound (1 mM) + spermine (1 mM) mixture was evaluated for its effects on tubulin polymerization in the presence of MAPS as rate =change in OD340/min; in short: as §2
[5] = biological target: T1, Tubulin (Bos taurus); test: The compound was evaluated for its effect on tubulin polymerization in the presence of MAPS as rate =change in OD340/min; in short: as §2
[6] = biological target: T1, Tubulin (Bos taurus); test: The compound (1 mM) + spermine (1 mM) mixture was evaluated for its effect on tubulin polymerization in the absence of MAPS as rate =change in OD340/min; in short: as §1
[7] = biological target: T1, Tubulin (Bos taurus); test: The compound was evaluated for its effect on tubulin polymerization in the presence of MAPS as equilibrium reading (20 min reading); in short: as §2
[8] = biological target: T1, Tubulin (Bos taurus); test: The compound was evaluated for its effect on tubulin polymerization in the absence of MAPS as equilibrium reading (10 min reading); in short: as §1

Structure (SMILES) | Rate (delta OD340 min-1) [1] | Equilibrium OD340 [2] | Equilibrium OD340 [3] | Rate (delta OD340 min-1) [4] | Rate (delta OD340 min-1) [5] | Rate (delta OD340 min-1) [6] | Equilibrium OD340 [7] | Equilibrium OD340 [8] | Rate [6]
CCNCCCNCCCNCCCNCC1CCCCCC1 | 0.37 | 1.01 | 1.71 | 0.16 | 0.25 | 0.131 | 1.3 | 2.42 | –
CCNCCCNCCCNCCCNCC1CC1 | 0.096 | 0.514 | 1.08 | 0.031 | 0.036 | 0.131 | 0.098 | 0.563 | –
NCCCNCCCCNCCCN | 0.14 | – | – | – | 0.055 | – | 0.624 | 1.31 | –
CCNCCCNCCCNCCCNC[C@@H](C)CC | 0.69 | 0.392 | 1.09 | 0.069 | 0.021 | – | 0.247 | 1.79 | 0.205
